Compound activity as filed in PubChem BioAssay.
PGC1a Ac signal: raises PGC1a acetylation signal in U2OS cells. U2OS PGC1a acetylation AlphaScreen, overnight. activation, % at 15.6 µM. actives 0.21% (n = 350,000);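 active = every replicate reaching activation of at least 50%, whatever the mean replicate activation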;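 note: hits raise the AlphaScreen acetylation signal above neutral controls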
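detection = AlphaScreen lysate read | assay system = U2OS cells expressing flag-PGC1a plus GCN5 | input = 7000 cells/well | dosing = one concentration | times = compound overnight at 37 °C, each detection step 1 h RT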
A number is an active result; n = inactive. This is one part of a sample in which hits are shown more often than they occur.

SMILES | PGC1a Ac signal
Cc1ccccc1-c1ccc2c(c1)O[C@H](CN(C)Cc1ccncc1)[C@@H](C)CN([C@@H](C)CO)S2(=O)=O | 57
Cc1ccc(NC(=O)CCC(=O)N/N=C/c2ccc([N+](=O)[O-])o2)cc1C | 126
CCN(C[C@@H]1N[C@@H](CO)[C@H]1c1ccc(-c2ccc(F)cc2)cc1)C(=O)CN(C)C | 59.4
COc1ccc(NCc2nnc(SCC(=O)Nc3cc(C)cc(C)c3)o2)cc1 | n
Cc1ccccc1-c1ccc(C2[C@@H]3CN(S(=O)(=O)c4ccccc4C)C[C@H]2N3)cc1 (stereo partly specified) | 92
CC(C)c1ccc(NC(=O)CCNS(=O)(=O)c2cccc3nonc23)cc1 | 53
CC1=NN(c2ccc(C)c(C)c2)C(=O)/C1=C\C=C\c1ccc([N+](=O)[O-])o1 | n
COC(=O)[C@@]1(Cc2ccccc2CN=[N+]=[N-])N=C(c2ccc(OCCCO)cc2)O[C@H]1c1ccccc1 | 66.4
COc1ccc(C(=O)N/N=C(/C)c2cccc(NC(=O)c3ccccc3F)c2)cc1 | n
CCCNC(=O)c1nnsc1S(=O)(=O)c1ccc(Cl)cc1 | 82.4
C[C@H]1CN([C@@H](C)CO)C(=O)c2cc(/C=C/c3ccccc3)cnc2O[C@H]1CN(C)C(=O)CN(C)C | n
Cc1ccccc1NC(=O)/C(C#N)=C\c1cc(C)n(-c2ccc(C(=O)O)cc2)c1C | n
O=C(Nc1ccc(N2CCN(C(=O)c3ccccc3)CC2)cc1)c1ccc([N+](=O)[O-])o1 | 121.9
CCCNC(=O)c1ccc(COc2ccc(Cl)cc2)o1 | n
CN1CCN(c2ccc([N+](=O)[O-])cc2C(=O)Nc2ccccc2)CC1 | n
O=C(Nc1ccccc1)c1nnsc1S(=O)c1ccc(Cl)cc1 (stereo unspecified) | 125
COc1ccc(S(=O)(=O)N2CCCCN3[C@@H](CO)[C@@H](c4ccc(C5=CCCCC5)cc4)[C@@H]3C2)cc1 | 57
Cn1c(Cl)cnc1C1CC(=O)c2cc(Cl)ccc2O1 (stereo unspecified) | 71
C[C@H](CO)N1C[C@H](C)[C@H](CN(C)C(=O)NC2CCCCC2)Oc2cc(C#Cc3ccc(F)cc3)ccc2S1(=O)=O | n
Cc1ccc(S(=O)(=O)N[C@H]2C=C[C@H](CC(=O)NCCN3CCCCC3)O[C@H]2CO)cc1 | n
Cc1ccc(Nc2nc(C)cc(C)c2C(N)=O)c(C)c1 | n
CC(C)c1ccc(NC(=O)c2n[nH]c(=O)c3ccccc23)cc1 | n
CSc1cccc(N2CC(C(=O)NCCN3C(=O)S/C(=C\c4cccnc4)C3=O)CC2=O)c1 (stereo unspecified) | n
CCc1ccc(Nc2nnc(SCC(=O)Nc3ccc(C(=O)O)cc3)s2)cc1 | n
O=C(C[C@@H]1C[C@@H]2c3cc(NC(=O)Nc4ccccc4F)ccc3O[C@@H]2[C@H](CO)O1)NCc1ccc(Oc2ccccc2)cc1 | n
SMILES | PGC1a Ac signal
COc1ccc(/C=N/NC(=O)Cn2cnc3ccccc3c2=O)cc1OC | n
O=C(c1ccco1)N(Cc1ccc([N+](=O)[O-])cc1)c1ccc(Br)cc1 | 58
N#CC1=C(N)Oc2c(ccc3ccccc23)C1c1ccsc1 (stereo unspecified) | 57
C[n+]1cccc(CNC(=O)/C=N/O)c1 | n
Clc1ccc2nc(COc3ccccc3)[nH]c2c1 | 89
O=C(Nc1ccc(F)cc1)C1CCCN1S(=O)(=O)c1cccc2nsnc12 (stereo unspecified) | n
CC(=NNC(=S)N1CCC1)c1ccccn1 | 190.1
CC1CCCCC12NC(=O)N(CC(=O)NCc1ccc3c(c1)OCO3)C2=O (stereo unspecified) | n
COc1ccc(NC(=O)/C(Cl)=C(/Cl)S(=O)Cc2ccc(Cl)cc2)cn1 (stereo unspecified) | n
COc1ccc(-c2cc(C(=O)N/N=C/c3cc(OC)c(OC)cc3OC)c3ccccc3n2)cc1 | n
CNC[C@H]1OCCCC[C@@H](C)Oc2ccc(NS(=O)(=O)c3ccccc3)cc2C(=O)N([C@H](C)CO)C[C@@H]1C | n
Cc1coc2cc3oc(=O)c(CCC(=O)NC4CC4)c(C)c3cc12 | 57
CC[C@H](C)C1OC(=O)[C@@H](C)[C@@H](CC)NC(=O)[C@H](C)N(C)C(=O)C(C)(C)C(=O)C(C)NC(=O)[C@H](Cc2ccc(OC)cc2)N(C)C(=O)[C@H](C(C)C)N(C)C(=O)CNC(=O)[C@H](CC(C)C)N(C)C(=O)CNC1=O (stereo partly specified) | n
NC(=O)C1CCN(C2=C(Cl)C(=O)c3ccccc3C2=O)CC1 | 66.1
CN(Cc1cnc2nc(N)nc(N)c2n1)c1ccc(C(=O)N[C@@H](CCC(=O)O)C(=O)O)cc1 | n
O=C(Cc1ccncc1)NCC[C@H]1CC[C@@H](NC(=O)C2CC2)[C@H](CO)O1 | n
CC(C)C#Cc1cnc2c(c1)C(=O)N([C@H](C)CO)C[C@H](C)[C@H](CN(C)C(=O)CN1CCOCC1)O2 | n
Cc1no[n+]([O-])c1COc1cccc(/C=N/Nc2nncn2N)c1 | n
O=C(C[C@H]1CC[C@@H]2[C@H](COC[C@@H](O)CN2S(=O)(=O)c2ccc(F)cc2)O1)NCCN1CCCCC1 | n
CC(CCC(=O)O)C1CCC2C3CCC4CC(O)CCC4(C)C3CC(O)C12C (stereo unspecified) | n
Cc1cc2nc(/C=C/c3cccnc3)[nH]c2cc1C | n
CCCc1nc2c(=O)n(C)c(=O)nc-2n(C)n1 | n
COc1ccc(-c2ccc(C3[C@@H]4CN(C(=O)Nc5cccc(F)c5)C[C@H]3N4)cc2)cc1 (stereo partly specified) | 64
CCCN(C)C[C@H]1Oc2cc(C#C[C@@H](C)O)ccc2S(=O)(=O)N([C@@H](C)CO)C[C@H]1C | n
COc1ccc(C2=NOC(C(=O)Nc3cccnc3)C2)cc1 (stereo unspecified) | 64
SMILES | PGC1a Ac signal
O=C(CSc1nc2ccc(Cl)cc2[nH]1)c1ccc2c(c1)OCO2 | n
CCN1/C(=C/C(C)=C/c2sc3ccccc3[n+]2CC)Sc2ccccc21 | 97.6
Cc1nonc1NC(=O)CSc1nc(C2CCCCC2)nc2ccccc12 | n
CN(C)Cc1c(O)ccc2c1O/C(=C\C=C\c1ccccc1)C2=O | 79
C[C@H]1CN([C@@H](C)CO)C(=O)Cc2cc(NC(=O)Nc3ccccc3)ccc2O[C@@H]1CN(C)Cc1ccccc1 | n
CCC(C)NC(=O)c1ccc2c(SCC(=O)O)c3c(nc2c1)CCCC3 (stereo unspecified) | n
CC1(C)CC2(CCO1)OC(=O)CC2C(=O)Nc1cccc2ccccc12 (stereo unspecified) | 72
CCCCC(=O)NCCc1cc2c(OC)ccc(OC)c2[nH]c1=O | n
Cc1cc(Cl)ccc1OCC(=O)Nc1cccc(S(=O)(=O)NC2=NCCCCC2)c1 | n
O=C(NC(=S)Nc1cc(Cl)ccc1O)c1cccc(Br)c1 | n
CN(CC(=O)Nc1ccc(F)c(F)c1)S(=O)(=O)c1cccc2nsnc12 | 63
COc1cccc(NC(=O)CN(C)C(=O)CNC(=O)c2ccccc2F)c1 | n
CC(C)C#Cc1cnc2c(c1)C(=O)N([C@@H](C)CO)C[C@@H](C)[C@@H](CN(C)C(=O)c1ccccn1)O2 | n
COCCn1c(C)c(C)c2c(NCCc3ccccc3)ncnc21 | n
COc1cc(/C=C2\SC(=O)NC2=O)ccc1Oc1ccc([N+](=O)[O-])cn1 | n
